Common to all, as to assay type: in vivo
One series deals with Swiss albino mice. The series can be described thus: Acute toxicity. Conditions: i.p., observed 24 h. The method, boiled down: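 Albino mice, five per cage, on a 12 h light/dark cycle, fasted overnight. Acute toxic-class testing followed OECD 423. Deaths and signs of toxicity were recorded after dosing to estimate the median lethal dose.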
The subject of series [1] is scPTZ-induced seizure in albino mice. As to the kind of experiment: Subcutaneous pentylenetetrazole. Conditions: Mus musculus, ip, 4 h, read-out: scPTZ minimum dose for antiepileptic potential. In a few lines: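 Overnight-fasted albino mice were dosed i.p. with test compound in PEG-200 at 30, 100 and 300 mg/kg and observed at 0.5 and 4 h. Pentylenetetrazole was injected subcutaneously in the posterior midline. Protection meant no clonic spasm episode lasting 5 s, n = 5 per group. The minimum protective dose was reported.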

A further series deals with albino mice. The series can be described thus: Rotarod neurotoxicity test. The settings on record: i.p. in mice, doses 30, 100, 300 mg/kg. In a few lines:
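Albino mice of either sex, housed five per cage on a 12 h light/dark cycle and fasted overnight, were first trained to balance on a 3.2 cm diameter rod turning at 6 rpm. Trained mice then received test compound i.p. in PEG-200 at 30, 100 or 300 mg/kg. Neurotoxicity was scored as failure to stay on the rod for at least 1 min in each of three successive trials.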

Regarding `CCC1(c2ccccc2)C(=O)NC(=O)NC1=O` [phenobarbital, reference compound], the “number of animals dead/tot number of animals tested” value in the series on Swiss albino mice (dosage 5 mg/kg), with Swiss albino mice (dosage 30 mg/kg), in the series on Swiss albino mice (dosage 100 mg/kg) and in the series on Swiss albino mice (dosage 300 mg/kg) was 0/3 each time. The minimal effective dose in series [1] came out at 100 mg/kg. Further, the results for the neurotoxicity minimum dose with albino mice (0.5 h) and in the series with albino mice (4.0 h) were 100 mg/kg and 300 mg/kg, respectively.
